Measured values reported in ChEMBL document CHEMBL1153538, “Discovery of novel antileishmanial agents in an attempt to synthesize pentamidine-aplysinopsin hybrid molecule” (J Med Chem, 2009).
In brackets after ≈: the same amount, converted by molar mass. Activity calls are given as the source filed them. The rule behind the calls is not given here.

Assays:
[1] = test system: Leishmania donovani; assay: Antileishmanial activity against Leishmania donovani MHOM/IN/Dd8 amastigote carrying firefly luciferase gene infected in mouse J774A1 cells assessed as relative luminescence unit at 12.5 ug/mL after 72 hrs; assay type: functional; conditions: for inhibition: J774.A1
Procedure, shortened: (§1)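 J774A.1 macrophages (1.5 × 10⁴/well) were seeded in RPMI-1640 with 10% FCS at 37 °C under CO₂. After 24 h they were infected with stationary-phase luciferase-expressing promastigotes (4 × 10³/well). The medium was then replaced with compound at 0.195-12.5 μg/mL for 72 h. Steady Glo luminescence (RLU) was read, and inhibition was calculated against untreated controls. IC50 values are the mean of two independent assays.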

[2] = test system: Leishmania donovani; assay: Antileishmanial activity against Leishmania donovani MHOM/IN/Dd8 […] carrying firefly luciferase gene infected in mouse J774A1 cells assessed as relative luminescence unit at 10 ug/mL after 72 hrs; assay type: functional; conditions: for inhibition at 10 µg/mL: MHOM/IN/Dd8, J774.A1, 72 h; for inhibition: J774.A1
[3] = test system: J774.A1; assay: Cytotoxicity against mouse J774A1 by MTT assay; assay type: cell-based
Procedure, shortened: (§2)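 J774A.1 or KB cells were grown in RPMI with 10% FCS. Exponentially growing cells (1 × 10⁴/well) were exposed to a range of compound concentrations (DMSO stocks diluted in medium) for 72 h at 37 °C. MTT was added for 2 h, formazan was dissolved in DMSO, and absorbance was read at 544 nm. IC50 was the concentration giving 50% viability loss versus medium-only cells, estimated by template.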

[4] = test system: Leishmania donovani; assay: Antileishmanial activity against Leishmania donovani MHOM/IN/Dd8 amastigote carrying firefly luciferase gene infected in mouse J774A1 cells assessed as relative luminescence unit after 72 hrs; assay type: functional, organism-based; conditions: MHOM/IN/Dd8, J774.A1, 72 h; procedure, shortened: as §1
[5] = test system: KB; assay: Cytotoxicity against human KB cells by MTT assay; assay type: cell-based; procedure, shortened: as §2
[6] = test system: Leishmania donovani; assay: Antileishmanial activity against Leishmania donovani MHOM/IN/Dd8 amastigote carrying firefly luciferase gene infected in mouse J774A1 cells assessed as relative luminescence unit at 10 ug/mL after 72 hrs; assay type: functional; conditions: MHOM/IN/Dd8, J774.A1, 72 h
[7] = Selectivity index, ratio of IC50 for Leishmania donovani MHOM/IN/Dd8 amastigote to IC50 for human KB cells
[8] = test system: Leishmania donovani; assay: Antileishmanial activity against Leishmania donovani MHOM/IN/Dd8 amastigote infected in golden hamster assessed as parasite reduction at 50 mg/kg, ip for 5 consecutive days; assay type: functional; design: scale not given: the % may be the effect or the level left; conditions: route intraperitoneal
Procedure, shortened: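 Golden hamsters (40-45 g) were infected intracardially with 1 × 10⁷ amastigotes. Animals with +1 infection by spleen biopsy were randomized, 5-6 per sample. Intraperitoneal dosing started 2 days after biopsy and ran for 5 consecutive days. Biopsies taken 7 days after the last dose were Giemsa-stained and counted. Percentage inhibition was corrected for initial burden and the rise in untreated controls.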

[9] = test system: J774.A1; assay: Cytotoxicity against mouse J774A1 at 12.5 ug/mL by MTT assay; assay type: cell-based
[10] = test system: Leishmania donovani; assay: Ratio of drug to pentamidine for antileishmanial activity against Leishmania donovani MHOM/IN/Dd8 in mouse J774A1 cells by intracellular amastigote assay; assay type: functional, J774.A1

Row | Compound | inhibition [1] | inhibition at 10 µg/mL [2] | IC50 [3] | also measured
1 | N#Cc1ccc(OCCCCCn2cc(/C=C3\N/C(=N/c4ccccc4)NC3=O)c3ccccc32)cc1 | inactive | 92.8% |  | 
2 | N#Cc1ccc(OCCCCn2cc(/C=C3\NC(=S)NC3=O)c3ccccc32)cc1 |  | 58.8% | > 100 µg/mL | 
3 | N#Cc1ccc(OCCCCCn2cc(/C=C3\N/C(=N/Cc4ccccc4)NC3=O)c3ccccc32)cc1 | inactive | 93.9% |  | 
4 | N#Cc1ccc(OCCCCCn2cc(/C=C3\NC(=S)NC3=O)c3cccnc32)cc1 |  |  |  | IC50 [4]: 6.5 µM; IC50 [5]: 187 µM; inhibition at 10 µg/mL [6]: 97%; Ratio IC50 [7]: 28.6
5 | N/C(=N\O)c1ccc(OCCCCCn2cc(/C=C3\NC(=S)NC3=O)c3ccccc32)cc1 (mixture of isomers) |  |  |  | inhibition at 10 µg/mL [6]: 0%
6 | N#Cc1ccc(OCCCCCn2cc(C=O)c3ccccc32)cc1 | inactive |  |  | inhibition [2]: inactive
7 | N#Cc1ccc(OCCCCCn2cc(/C=C3\NC(=O)NC3=O)c3ccccc32)cc1 | inactive |  | 33 µg/mL (≈ 79.6 µM) | inhibition [2]: inactive
8 | CCCC/N=C1\NC(=O)/C(=C/c2cn(CCCCCOc3ccc(C#N)cc3)c3ccccc23)N1 | inactive | 88% |  | 
9 | N#Cc1ccc(OCCCCCn2cc(/C=C3\NC(=N)NC3=O)c3ccccc32)cc1 |  |  |  | inhibition at 10 µg/mL [6]: 0%
10 | N#Cc1ccc(OCCCCCn2cc(/C=C3\NC(=S)NC3=O)c3cc(Br)ccc32)cc1 (mixture of isomers) |  |  |  | inhibition at 10 µg/mL [6]: 12.6%
11 | O=C1NC(=S)N/C1=C\c1cn(CCCCCOc2ccccc2)c2ccccc12 |  | 40.7% | > 100 µg/mL | 
12 | CSC1=N/C(=C\c2cn(CCCCCOc3ccc(C#N)cc3)c3ccccc23)C(=O)N1C |  | 63.2% | > 100 µg/mL | 
13 | CN1C(=S)NC(=O)/C1=C\c1cn(CCCCCOc2ccc(C#N)cc2)c2ccccc12 |  | 46.4% | 14.8 µg/mL (≈ 33.3 µM) | 
14 | COc1ccc(C/N=C2\NC(=O)/C(=C/c3cn(CCCCCOc4ccc(C#N)cc4)c4ccccc34)N2)cc1OC | inactive | 93.7% |  | 
15 | O=C1N/C(=N\Cc2ccccc2)N/C1=C\c1c[nH]c2ccccc12 | inactive |  |  | inhibition [2]: inactive
16 | O=C1NC(=S)N/C1=C\c1c[nH]c2ccccc12 | inactive |  |  | inhibition [2]: inactive
17 | N=C(N)c1ccc(OCCCCCOc2ccc(C(=N)N)cc2)cc1.O=S(=O)(O)CCO |  |  |  | IC50 [4]: 20.4 µM; IC50 [5]: 2.7 µM; Ratio IC50 [7]: <1
18 | N#Cc1ccc(OCCCCCCn2cc(/C=C3\NC(=S)NC3=O)c3ccccc32)cc1 |  | 71.3% | 2.3 µg/mL (≈ 5.17 µM) | 
19 | N#Cc1ccc(OCCCCCn2cc(/C=C3\NC(=S)NC3=O)c3ccccc32)cc1 |  | 95.1% |  | inhibition at 12.5 µg/mL ([1]; MHOM/IN/Dd8, J774.A1, 72 h): 62%; Activity [8]: 62.1%; IC50 [4]: 18.2 µM; Activity [9]: Non-toxic
20 | COc1ccc(C/N=C2\NC(=O)/C(=C/c3c[nH]c4ccccc34)N2)cc1OC | inactive |  |  | inhibition [2]: inactive
21 | CSC1=N/C(=C\c2cn(CCCCCOc3ccc(C#N)cc3)c3ccccc23)C(=O)N1 |  | 75.4% | > 100 µg/mL | 
22 | NC(=O)c1ccc(OCCCCCn2cc(/C=C3\NC(=S)NC3=O)c3ccccc32)cc1 (mixture of isomers) |  |  |  | inhibition at 10 µg/mL [6]: 48.9%
23 | CN1C(=S)NC(=O)/C1=C\c1cn(CCCCCOc2ccc(/C(N)=N/O)cc2)c2ccccc12 |  | 88.2% |  | IC50 [4]: 2 µM; fold change (FC) [10]: 10; IC50 [5]: 108 µM; inhibition at 10 µg/mL [6]: 99.3%; Ratio IC50 [7]: 53.4
24 | Nc1cc(OCCCCCn2cc(/C=C3\NC(=S)NC3=O)c3ccccc32)ccn1 |  |  |  | inhibition at 10 µg/mL [6]: 32.2%
25 | O=C1NC(=S)N/C1=C\c1cn(CCCCCN2CCN(c3ccccc3)CC2)c2ccccc12 | inactive | 88.3% | > 100 µg/mL | 
